Measured values reported in PMC9924909 (Brain, 2022).
“And” between values parts separate entries of the source, which are not always exact repeats. Equal entries are not always repeated. “Also recorded” adds a separate entry of the source.

Columns and labels:
[1] = Venglustat plasma pharmacokinetics, LEAP trial; assay type: in vivo, human; conditions: for plasma venglustat concentration, mean (SD): 10 patients (Patient 9 excluded); for plasma venglustat concentration, Patient 9: single patient with low exposure
Procedure, shortened: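 Plasma sampled on Day 1 pre-dose and at 1, 2, 4, 8 and 24 h. Further samples taken 2–4 h post-dose at Weeks 4, 26 and 52, and pre-dose at Weeks 12 and 39. Oral test compound 15 mg once daily. […] Values below LLOQ entered as 0.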

glucosylceramide = assay: Glucosylceramide concentration in plasma and CSF, LEAP trial; assay type: in vivo, human
Procedure, shortened: (§1)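 CSF collected by lumbar puncture at baseline and Weeks 1, 4, 26, 52; plasma at baseline and Weeks 1, 4, 12, 26, 39, 52. Dosing was oral test compound 15 mg once daily with maintenance IV enzyme replacement. LLOQ: glucosylceramide 0.1 μg/ml plasma, 2.0 ng/ml CSF; glucosylsphingosine 5.0 ng/ml plasma, 5 pg/ml CSF. Change from baseline summarised as median percentage with interquartile range and 95% CI.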

glucosylsphingosine = assay: Glucosylsphingosine concentration in plasma and CSF, LEAP trial; assay type: in vivo, human
Procedure, shortened: as §1

[2] = tested on: monosialodihexosylganglioside; assay: Monosialodihexosylganglioside in CSF; assay type: in vivo, human; conditions: Weeks 4, 26 and 52; measurable at baseline in eight of 11 patients
Procedure, shortened: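 Exploratory CSF biomarkers quantified in CSF taken by lumbar puncture at baseline and Weeks 1, 4, 26 and 52. Adults with GD3 received oral test compound 15 mg once daily plus maintenance IV enzyme replacement for 52 weeks.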

adults with GD3 [3] = assay: Horizontal and vertical saccadic eye movements; assay type: in vivo, human; conditions: after 1 year; horizontal or vertical velocity and amplitude
Procedure, shortened: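 Horizontal and vertical saccades recorded non-invasively and assessed by a central reader. Eye-position and target traces were filtered to give eye velocity. Saccades were detected by velocity criteria, and amplitude, duration and peak velocity were derived. Patients took oral test compound 15 mg once daily on top of maintenance IV enzyme replacement for 1 year.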

adults with GD3 [4] = assay: Ataxia, Scale for Assessment and Rating of Ataxia; assay type: in vivo, human
adults with GD3 [5] = assay: Trail Making Test; assay type: in vivo, human
Procedure, shortened: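 Neurocognition measured with the Trail Making Test: Part A (timed visual search and psychomotor speed) and Part B (set-shifting, executive component). Trail B minus Trail A time was derived to remove graphomotor and visual-scanning variance. Baseline versus Week 52 under oral test compound 15 mg once daily plus maintenance IV enzyme replacement.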

adults with GD3 [6] = assay: Brain volumetric MRI, tensor-based morphometry; assay type: in vivo, human
Procedure, shortened: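 MRI of brain and brainstem (at least T1 and T2) at baseline, Week 26 and Week 52 on 1.5 or 3 T scanners, read centrally by a reviewer blinded to patient and time point. FreeSurfer parcellation. Tensor-based morphometry: symmetric log-demons registration of baseline/follow-up pairs with a cross-correlation metric. The Jacobian determinant integrated over each region gives the rate of volume change.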

adults with GD3 [7] = assay: Resting functional MRI connectivity; assay type: in vivo, human
Procedure, shortened: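 Resting-state BOLD fMRI at baseline, Week 26 and Week 52, analysed centrally and blinded. Regions of interest came from FreeSurfer segmentation masks, using parcellation of the baseline high-resolution 3D-T1 image. Full and partial connectivity were computed between resting-state networks 1, 2, 3, 6, 7 and 8 using published template maps.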

adults with GD3 [8] = assay: Systemic manifestations of GD; assay type: in vivo, human
Procedure, shortened: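 Haemoglobin, platelet count, and liver and spleen volumes assessed per standard clinical practice over 1 year of daily oral test compound 15 mg plus maintenance IV enzyme replacement. Bone mineral density measured by DXA; bone marrow burden scored from lumbar spine and femur MRI. Lung function followed ATS standards: spirometry (FVC, FEV₁), total lung capacity and carbon monoxide diffusing capacity.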

adults with GD3 [9] = assay: Safety and tolerability, LEAP trial; assay type: in vivo, human; conditions: 1 year, 11 patients
Procedure, shortened: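 Open-label, single-arm study at six centres: 11 adults with GD3 took oral test compound 15 mg once daily with maintenance IV imiglucerase every 2 weeks (stable doses 38.5–125 U/kg). Safety and tolerability were assessed over 52 weeks. No pre-specified statistical testing.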

[10] = tested on: mouse models of neurological GD; conditions: cited from earlier work
plasma glucosylceramide = conditions: cited from earlier work
[11] = tested on: glucosylceramide synthase; conditions: cited from earlier work
[12] = baseline to Week 52, 11 patients
[13] = individual patients, baseline to Week 52
[14] = after 1 year, patient with low venglustat exposure
[15] = venglustat in combination with imiglucerase

SMILES: CC(C)(NC(=O)O[C@@H]1CN2CCC1CC2)c1csc(-c2ccc(F)cc2)n1 [Venglustat]
- accumulation in plasma after once-daily dosing versus Day 1 ([1]; 4 h post-dose plasma concentrations, 15 mg once daily): ~2 fold
- plasma venglustat concentration, mean (SD) ([1]; Day 1, ~4 h post-dose, 15 mg once daily): 48 (17.5) ng/ml
- plasma venglustat concentration, mean (SD) ([1]; Week 4, ~4 h post-dose, 15 mg once daily): 116 (48.1) ng/ml
- plasma venglustat concentration, Patient 9 ([1]; Week 4): 102 ng/mL
- plasma venglustat concentration, mean (SD) ([1]; Week 26, ~4 h post-dose, 15 mg once daily): 120 (40.1) ng/ml
- plasma venglustat concentration, Patient 9 ([1]; Week 26): 53.3 ng/mL
- plasma venglustat concentration, mean (SD) ([1]; Week 52, ~4 h post-dose, 15 mg once daily): 114 (65.8) ng/ml
- plasma venglustat concentration, Patient 9 ([1]; Week 52): undetectable
- AUC(0-t) ([1]; human, plasma, po, 15 mg): 0.851 µg·h/mL
- Cmax ([1]; human, plasma, po, 15 mg): 0.0581 µg/mL
- Tmax ([1]; human, plasma, po, 15 mg): 2 h
- steady state reached (plasma) ([1]; mean plasma concentrations, Patient 9 excluded, 15 mg once daily): ≤ 4 Week
- median glucosylceramide reduction in CSF (glucosylceramide; [12]): 81%
- median glucosylceramide reduction in plasma (glucosylceramide; [12]): 78%
- Glucosylceramide concentration, CSF, Change (glucosylceramide; [13]): −4.04 ng/ml and −4.95 ng/ml and −8.95 ng/ml and +1.64 ng/ml and −4.17 ng/ml and −4.7 ng/ml and −3.32 ng/ml and −3.53 ng/ml and −7.02 ng/ml and −13.3 ng/ml
- Glucosylceramide concentration, CSF, Percentage change (glucosylceramide; [13]): −80.2% and −83.2% and −80.6% and +37.1% and −80.7% and −82.5% and −47.4% and −77.9% and −76.9% and −87.5% and −93%
- Glucosylceramide concentration, Plasma, Change (glucosylceramide; [13]): −4.31 μg/ml and −5.49 μg/ml and −4.7 μg/ml and +1.14 μg/ml and −3.97 μg/ml and −2.24 μg/ml and −5.31 μg/ml and −4.19 μg/ml and −3.68 μg/ml and −6.69 μg/ml
- Glucosylceramide concentration, Plasma, Percentage change (glucosylceramide; [13]): −82.5% and −78.4% and −71.6% and +13.7% and −78.2% and −85.9% and −45.8% and −84% and −80.3% and −77% and −85.1%
- median glucosylsphingosine reduction in CSF (glucosylsphingosine; [12]): 70%
- median glucosylsphingosine reduction in plasma (glucosylsphingosine; [12]): 56%
- Glucosylsphingosine concentration, CSF, Change (glucosylsphingosine; [13]): −72 pg/ml and −23.2 pg/ml and −30.2 pg/ml and +75.8 pg/ml and −15.75 pg/ml and −53.5 pg/ml and −9.8 pg/ml and −14.3 pg/ml and −17.3 pg/ml and −32.7 pg/ml and −35.7 pg/ml
- Glucosylsphingosine concentration, CSF, Percentage change (glucosylsphingosine; [13]): −72% and −48% and −44.7% and +313.2% and −69.7% and −95.5% and −46% and −71.1% and −87.4% and −75.7% and −70.3%
- Glucosylsphingosine concentration, Plasma, Change (glucosylsphingosine; [13]): −3.2 ng/ml and −18.9 ng/ml and −33 ng/ml and +69 ng/ml and −3.79 ng/ml and −22.5 ng/ml and −6.28 ng/ml and −8.67 ng/ml and −8.07 ng/ml and −4.5 ng/ml and −31.3 ng/ml
- Glucosylsphingosine concentration, Plasma, Percentage change (glucosylsphingosine; [13]): −56.1% and −50.7% and −41.4% and +43.4% and −60.3% and −57.8% and −71.5% and −59.8% and −47.8% and −23.3% and −64%
- monosialodihexosylganglioside in CSF on treatment [2]: undetectable in all CSF samples
- treatment effect on saccadic eye movements (adults with GD3 [3]): no clear evidence of a treatment effect
- total modified SARA score at Week 52, mean (adults with GD3 [4]; 11 patients, baseline mean 2.68, scale 0–32): 1.55
- total modified SARA score, mean change from baseline (adults with GD3 [4]; Week 52, 95% CI: −2.06 to −0.21): −1.14 points
- patients with slightly improved total modified SARA score (adults with GD3 [4]; [12]): nine patients; also recorded: nine of 11
- time to complete TMT Trail A at Week 52, mean (SD) (adults with GD3 [5]; baseline 54.4 (47.5) s): 53.5 (43.1) s
- time to complete Trail B minus Trail A at Week 52, mean (adults with GD3 [5]; baseline 99.3 s): 61.7 s
- time to complete TMT Trail B at Week 52, mean (SD) (adults with GD3 [5]; baseline 153.6 (149.4)): 115.3 (76.8) seconds
- patients with reduction in Trail B minus Trail A time (adults with GD3 [5]; baseline to Week 52): 7 of 11
- time to complete TMT Trail A, mean change (adults with GD3 [5]; baseline to Week 52, 95% CI: −21.0 to 19.4): -0.8 s
- time to complete Trail B minus Trail A, mean change (adults with GD3 [5]; baseline to Week 52, 95% CI: −88.1 to 13.0): -37.5 s
- time to complete TMT Trail B, mean change (adults with GD3 [5]; baseline to Week 52, 95% CI: −104.8 to 28.1): -38.4 s
- patients with reduction in TMT Trail B time (adults with GD3 [5]; baseline to Week 52, marked reduction): 8 of 11
- patients with reduction in TMT Trail A time (adults with GD3 [5]; baseline to Week 52, minor reduction): 5 of 11
- ventricular volume increase, Patient 9 (adults with GD3 [6]; [14]): 9.6%
- whole brain volume reduction, Patient 9 (adults with GD3 [6]; [14]): 1.57%
- change in whole brain volume, Patient 9 (adults with GD3 [6]; after 1 year, patient with low-to-undetectable venglustat exposure, baseline 882 951 mm^3): −13894.8 mm^3
- MRI whole brain volume, Percentage change (adults with GD3 [6]; [13]): −0.52% and 0.38% and 0.11% and −1.57% and −0.22% and −0.23% and 0.025% and 0.48% and 0.21%
- regional brain volume change (mean atrophy ± SD), left cuneus (adults with GD3 [6]; vMRI Group A, Week 52): 37.2 ± 46.2
- regional brain volume change (mean atrophy ± SD), left entorhinal (adults with GD3 [6]; vMRI Group A, Week 52): 34.5 ± 32.1
- regional brain volume change (mean atrophy ± SD), left lingual (adults with GD3 [6]; vMRI Group A, Week 52): 50.1 ± 80.0
- regional brain volume change (mean atrophy ± SD), left pericalcarine (adults with GD3 [6]; vMRI Group A, Week 52): 18.5 ± 22.0
- regional brain volume change (mean atrophy ± SD), left putamen (adults with GD3 [6]; vMRI Group A, Week 52): 94.7 ± 78.7
- regional brain volume change (mean atrophy ± SD), right accumbens area (adults with GD3 [6]; vMRI Group A, Week 52): 12.9 ± 9.6
- regional brain volume change (mean atrophy ± SD), right amygdala (adults with GD3 [6]; vMRI Group A, Week 52): 60.8 ± 74.9
- regional brain volume change (mean atrophy ± SD), right postcentral (adults with GD3 [6]; vMRI Group A, Week 52): 91.7 ± 100.0
- regional brain volume change (mean atrophy ± SD), right putamen (adults with GD3 [6]; vMRI Group A, Week 52): 97.8 ± 100.8
- ventricle volume change (mean ± SD) (adults with GD3 [6]; vMRI Group A, Week 52): −438 ± 696.9
- functional connectivity relative to baseline (adults with GD3 [7]; Weeks 26 and 52, patients with venglustat exposure (fMRI Group A)): stronger connectivity
- maximal increased correlation coefficient (adults with GD3 [7]; fMRI Group A (nine patients)): 0.19 ± 0.16
- lumbar spine bone mineral density category (adults with GD3 [8]; after 1 year, seven patients with data): five patients remained in the same bone density category
- interstitial lung disease (adults with GD3 [8]; after 1 year, seven patients with detectable disease at baseline): four improved
- bone marrow burden scores (adults with GD3 [8]; during 1 year of treatment, 11 patients): remained in the same severity category in 10 patients
- haemoglobin concentrations, platelet counts, spleen and liver volumes (adults with GD3 [8]; throughout 1 year, reference range for healthy persons): remained in this range
- adverse event: acne (adults with GD3 [9]): two events in two patients
- adverse event: back pain (adults with GD3 [9]): nine events in five patients
- adverse event: diarrhoea (adults with GD3 [9]): two events in two patients
- adverse event: headache (adults with GD3 [9]): ten events in six patients
- adverse event: upper respiratory tract infection (adults with GD3 [9]): two events in two patients
- adverse event: vomiting (adults with GD3 [9]): two events in two patients
- severity of most adverse events (adults with GD3 [9]): mild or moderate, transient
- deaths and serious adverse events (adults with GD3 [9]; venglustat 15 mg once daily in combination with imiglucerase): no deaths, serious adverse events; also recorded: no deaths or serious adverse events
- discontinuation of study treatment (adults with GD3 [9]; [15]): no patient discontinued
- patients with at least one adverse event (adults with GD3 [9]; [15]): 11
- glycolipid accumulation in liver and brain [10]: reduced accumulation of gluco-series glycolipids in the liver and brain
- median survival of treated mice ([10]; increased from 45 days): 60 days
- increase in median survival ([10]; treated mice): 30%
- mean plasma glucosylceramide reduction from baseline (plasma glucosylceramide; 15 mg once daily, Day 15, healthy volunteers): 74.6%
- safety and tolerability in healthy volunteers (plasma glucosylceramide; once-daily dosing of up to 15 mg): favourable safety and tolerability profile
- Emax (plasma glucosylceramide reduction) (plasma glucosylceramide; pharmacokinetic-pharmacodynamic modelling after repeated dosing): 80%
- inhibition of glucosylceramide formation [11]: potent and specific inhibitor
